Data set [1] concerns Syrian golden hamster. Put plainly: Toxicity in Syrian hamster assessed as urea levels at 500 mg/kg administered through oral gavage for 28 days (reference value: 33.2 +/- 2.8 mg/dl). It is filed as organism-based, Mesocricetus auratus. As to conditions: in vivo, 672 h.
Data set [2] relates to Syrian golden hamster. Put plainly: Toxicity in Syrian hamster assessed as spleen weight at 5 % administered tropically on footpad for 28 days (reference value: 179.4 +/- 19.8 mg). It is filed as organism-based, Mesocricetus auratus. As to conditions: in vivo, topical_or_ocular, 672 h.
Data set [3] deals with Syrian golden hamster. Put plainly: Toxicity in Syrian hamster infected with Leishmania tropica MHOM/MA/1988/LEM1314 promastigotes assessed as mean serum creatinine levels at 1 % administered tropically on footpad for 3 weeks starting at week 7 post infection measured 1 week post last dose (reference value: 0.19 mg/dl). It is filed as organism-based, Mesocricetus auratus. As to conditions: in vivo, topical_or_ocular, 168 h.

The subject of data set [4] is Syrian golden hamster. Put plainly: Toxicity in Syrian hamster infected with Leishmania tropica MHOM/MA/1988/LEM1314 promastigotes assessed as redness at 200 mg/kg administered through oral gavage for 3 weeks starting at week 7 post infection measured during compound dosing or measured 1 week post last dose. The data set is classed as organism-based, Mesocricetus auratus. As to conditions: in vivo, 168 h. The method in brief: (§1)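 Infected hamsters (footpad, 3 × 10^7 promastigotes) were gavaged daily for 21 days from week 7 post-infection at 200 mg/kg in olive oil, n=10.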

For data set [5], the system named is Syrian golden hamster. Put plainly: Toxicity in Syrian hamster infected with Leishmania tropica MHOM/MA/1988/LEM1314 promastigotes assessed as mean serum ALT levels at 5 % administered tropically on footpad for 3 weeks starting at week 7 post infection measured 1 week post last dose (reference value: 81.6 +/- 4.9 U/L). The data set is classed as organism-based, Mesocricetus auratus. Particulars: in vivo, topical_or_ocular, 168 h.

Data set [6] concerns Leishmania tropica. Put plainly: Antileishmanial activity against Leishmania tropica MHOM/MA/1988/LEM1314 promastigotes infected in Syrian hamster assessed as reduction in parasite load in liver at […] administered once daily through oral gavage for 3 weeks starting at week 7 post infection measured 1 week post last dose by qPCR analysis relative to control. It is filed as functional, tissue-based. The method in brief:
(§2)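 Hamsters were infected in the footpad and treated daily for 21 days from week 7 post-infection, n = 10/group, and sacrificed 1 week after the last dose. Footpad skin, liver and spleen DNA was assayed by L. tropica-specific TaqMan qPCR (chromosome 29 target), in triplicate with 50 ng DNA per 25 μL reaction. Load was interpolated from Ct on a calibration curve of promastigote DNA, relative to base-ointment controls.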
A general note: Quantitative PCR measures a nucleic acid by following its amplification.

The test system of data set [7] is Leishmania tropica. Put plainly: Antileishmanial activity against Leishmania tropica MHOM/MA/1988/LEM1314 promastigotes infected in Syrian hamster assessed as reduction in parasite load in foodpad skin at 1 % administered once daily tropically on footpad for 3 weeks starting at week 7 post infection measured 1 week post last dose by qPCR analysis relative to control. The data set is classed as functional. On the set-up: scale not given: the % may be the effect or the level left. The method in brief: as §2

A short description of data set [8]: Toxicity in po dosed dog. It is filed as organism-based, Canis lupus familiaris. Particulars: in vivo.
Data set [9] concerns Leishmania tropica. Description: Antileishmanial activity against Leishmania tropica MHOM/MA/1988/LEM1314 promastigotes infected in Syrian hamster assessed as reduction in lesion thickness at 5 % administered once daily tropically on footpad for 3 weeks starting at week 7 post infection measured 1 week post last dose relative to control. It is filed as functional. On the set-up: scale not given: the % may be the effect or the level left. Put shortly:
(§3)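 L. tropica stationary-phase promastigotes (3 × 10^7 in 50 μL PBS) injected into the left hind footpad. Treatment began at week 7 (+75% footpad thickness) and ran daily for 21 days, n = 10/group. Routes were 50 mg ointment on the lesion (cetyl alcohol/lanolin/petrolatum base), gavage in olive oil, or intralesional meglumine antimoniate 2 mg SbV/kg. Lesion thickness was measured weekly against base-only ointment; sacrifice was 1 week after the last dose.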

Data set [10] concerns Syrian golden hamster. Description: Toxicity in Syrian hamster infected with Leishmania tropica MHOM/MA/1988/LEM1314 promastigotes assessed as liver weight at 2.5 % administered tropically on footpad for 3 weeks starting at week 7 post infection measured 1 week post last dose (reference value: 3.3 +/- 0.2 g). The data set is classed as organism-based, Mesocricetus auratus. Particulars: in vivo, topical_or_ocular, 168 h. Put shortly: (§4)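 Infected hamsters were treated daily for 21 days from week 7 post-infection (ointment 1–5%, 200 mg/kg gavage, or intralesional meglumine antimoniate 2 mg SbV/kg). Clinical signs and body weight were monitored during treatment and a 7-day follow-up. After sacrifice, liver and spleen were weighed and serum ALP, ALT, creatinine, urea and AST were measured with kits, compared with untreated infected animals.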

The test system of data set [11] is Syrian golden hamster. Description: Toxicity in Syrian hamster infected with Leishmania tropica MHOM/MA/1988/LEM1314 promastigotes assessed as mean serum ALT levels at 1 % administered tropically on footpad for 3 weeks starting at week 7 post infection measured 1 week post last dose (reference value: 81.6 +/- 4.9 U/L). It is filed as organism-based, Mesocricetus auratus. Particulars: in vivo, topical_or_ocular, 168 h.

The subject of data set [12] is Syrian golden hamster. Put plainly: Toxicity in Syrian hamster assessed as mean serum ALT levels at 5 % administered tropically on footpad for 28 days (reference value: 82.2 +/- 4.8 U/L). It is filed as organism-based, Mesocricetus auratus. Particulars: in vivo, topical_or_ocular, 672 h.
The subject of data set [13] is Leishmania tropica. Description: Antileishmanial activity against Leishmania tropica MHOM/MA/1988/LEM1314 promastigotes infected in Syrian hamster assessed as reduction in parasite load in liver at 1 % administered once daily tropically on footpad for 3 weeks starting at week 7 post infection measured 1 week post last dose by qPCR analysis relative to control. The data set is classed as functional, tissue-based. Put shortly: as §2

Data set [14] concerns Syrian golden hamster. Put plainly: Toxicity in Syrian hamster infected with Leishmania tropica MHOM/MA/1988/LEM1314 promastigotes assessed as mean serum AST levels at 2.5 % administered tropically on footpad for 3 weeks starting at week 7 post infection measured 1 week post last dose (reference value: 77.1 +/- 0.9 U/L). As to conditions: in vivo, topical_or_ocular, 168 h. It is filed as organism-based, Mesocricetus auratus.

Data set [15] has as its system Syrian golden hamster. Description: Toxicity in Syrian hamster infected with Leishmania tropica MHOM/MA/1988/LEM1314 promastigotes assessed as mean serum AST levels at 200 mg/kg administered through oral gavage for 3 weeks starting at week 7 post infection measured 1 week post last dose (reference value: 77.1 +/- 0.9 U/L). It is filed as organism-based, Mesocricetus auratus. As to conditions: in vivo, 168 h.

For data set [16], the system named is Syrian golden hamster. Description: Toxicity in Syrian hamster infected with Leishmania tropica MHOM/MA/1988/LEM1314 promastigotes assessed as pain at 200 mg/kg administered through oral gavage for 3 weeks starting at week 7 post infection measured during compound dosing or measured 1 week post last dose. The data set is classed as organism-based, Mesocricetus auratus. Particulars: in vivo, 168 h. The method in brief: as §1

Data set [17] deals with Syrian golden hamster. Description: Toxicity in Syrian hamster infected with Leishmania tropica MHOM/MA/1988/LEM1314 promastigotes assessed as mean serum ALP levels at 1 % administered tropically on footpad for 3 weeks starting at week 7 post infection measured 1 week post last dose (reference value: 14.4 +/- 0.9 U/L). The data set is classed as organism-based, Mesocricetus auratus. As to conditions: in vivo, topical_or_ocular, 168 h. The method in brief:
as §4

Data set [18] has as its system Syrian golden hamster. Put plainly: Toxicity in Syrian hamster assessed as footpad edema at 500 mg/kg, po or 5 % administered tropically on footpad for 28 days. The data set is classed as organism-based, Mesocricetus auratus. As to conditions: in vivo, 672 h.
Data set [19] has as its system Syrian golden hamster. Description: Toxicity in Syrian hamster infected with Leishmania tropica MHOM/MA/1988/LEM1314 promastigotes assessed as urea levels at 1 % administered tropically on footpad for 3 weeks starting at week 7 post infection measured 1 week post last dose (reference value: 32.5 +/- 0.8 mg/dl). It is filed as organism-based, Mesocricetus auratus. As to conditions: in vivo, topical_or_ocular, 168 h.

Data set [20] concerns Syrian golden hamster. Put plainly: Toxicity in Syrian hamster infected with Leishmania tropica MHOM/MA/1988/LEM1314 promastigotes assessed as mean serum AST levels at 5 % administered tropically on footpad for 3 weeks starting at week 7 post infection measured 1 week post last dose (reference value: 77.1 +/- 0.9 U/L). The data set is classed as organism-based, Mesocricetus auratus. As to conditions: in vivo, topical_or_ocular, 168 h.

Data set [21] concerns Leishmania tropica. Put plainly: Antileishmanial activity against Leishmania tropica MHOM/MA/1988/LEM1314 promastigotes infected in Syrian hamster assessed as reduction in parasite load in spleen at […] administered once daily through oral gavage for 3 weeks starting at week 7 post infection measured 1 week post last dose by qPCR analysis relative to control. The data set is classed as functional. Put shortly:
as §2

Data set [22] has as its system Leishmania tropica. Put plainly: Antileishmanial activity against Leishmania tropica MHOM/MA/1988/LEM1314 promastigotes infected in Syrian hamster assessed as reduction in lesion thickness at 1 % administered once daily tropically on footpad for 3 weeks starting at week 7 post infection measured 1 week post last dose relative to control. It is filed as functional. On the set-up: scale not given: the % may be the effect or the level left. Put shortly:
as §3

Calls of active or inactive are those of the source. The calls are words filed in the database; no cut-off is given here.

For orientation: LOAEL means the lowest dose or exposure tested at which an adverse effect was seen. Consider `CC(C)=CCC[C@](C)(O)[C@@H]1CC=C(C)CC1` [LEVOMENOL], for which the Activity in [1] was 33.7 mg/dL; in data set [2], 180.2 mg; in data set [3], 0.22 mg/dL; in data set [4] it was “Non-Toxic”; in [5], 81.8 U/L; in [7], 56%. Further, the Activity in [9] is 55.2%; in data set [10], 3.3 g; in data set [11], 81.9 U/L; in [12], 82.5 U/L; in data set [14], 87 U/L; in data set [15] it was 77.9 U/L. Further, the Activity result in data set [16] is “Non-Toxic”; in data set [17], 13 U/L; in data set [18], “Non-Toxic”; in [19], 33.7 mg/dL; in [20], 73 U/L; in data set [22], 49%. The result in data set [6], in data set [13] and in data set [21] was Active. This molecule also gave an LOAEL in data set [8] of 2 mL/kg.
